Screening data: PubChem BioAssay, Sanford-Burnham Center for Chemical Genomics
Most compounds without a hit are left out; they make up all but 1.7% or so of the library.
STEP inh = inhibitors of human striatal-enriched phosphatase STEP | recombinant STEP, OMFP fluorogenic substrate, fluorescence | inhibition, % at 20 µM | 360,000 tested, 0.25% active;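 active means inhibition at 20 µM, scaled per plate between control wells, above about 37%, limit read from the data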
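medium = Bis-Tris buffer pH 6.0, 2.5 mM DTT, 0.005% Tween 20 | test system = STEP (striatal-enriched tyrosine phosphatase) enzyme, cell-free | measure = normalized % inhibition | compound dosing = 20 µM, 1% DMSO | also added = 25 µM OMFP | schedule = reaction 20 min, ambient temperature | measured by = fluorescence read at 480 nm ex / 540 nm em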
Scp-1 inhibitor = Scp-1 (human) phosphatase inhibition | Q9GZU7 | Recombinant Scp1, phosphopeptide, malachite green phosphate absorbance | AID 493091 | 340,000 tested, 0.88% active | inhibition, % at 20 µM;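 active means inhibition above about 50% at 20 µM, limit read from the data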
Target sequence (Q9GZU7 76-261 limits assumed): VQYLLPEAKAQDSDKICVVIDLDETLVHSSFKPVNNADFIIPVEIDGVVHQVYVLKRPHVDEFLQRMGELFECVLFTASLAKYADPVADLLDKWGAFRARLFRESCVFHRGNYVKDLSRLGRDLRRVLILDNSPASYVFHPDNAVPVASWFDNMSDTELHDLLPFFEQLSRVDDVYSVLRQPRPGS
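System: truncated SCP-1 phosphatase (76-261aa); medium: Tris acetate buffer pH 5.5 with MgCl2 and Tween-20; incubation: 45 min room-temperature reaction, 5 min colour, 30 min stabiliser; compound: single 20 µM dose, 1% DMSO; reagent: Phosphorylated 17-residue peptide substrate; read-out: % inhibition at 20 µM; technique: colorimetric free-phosphate detection, absorbance 630 nm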
DNMT1 block = blocks human DNA methyltransferase DNMT1; P26358; DNMT1 molecular beacon, Hinp1I cleavage, fluorescence; inhibition (reported as % activation of signal), % at 10 µM; 360,000 tested, 0.83% active; AID 588458; in the data active means inhibition above about 50%
SUMO1-SIM PPI = SUMO1-SIM interaction modulation | P63165 | SUMO1 binding to a labelled peptide, TR-FRET, 1 h | inhibition, % at 20 µM | 360,000 tested, 0.33% active; in the data active means inhibition above about 37%
Target sequence (P63165 whole entry, looked up): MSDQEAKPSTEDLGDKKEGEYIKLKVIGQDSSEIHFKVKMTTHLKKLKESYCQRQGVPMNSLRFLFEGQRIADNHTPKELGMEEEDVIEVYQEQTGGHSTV
LMPTP inh = blocks human LMPTP phosphatase | recombinant LMPTP-A, OMFP fluorogenic substrate, fluorescence intensity | inhibition, % at 20 µM | 360,000 tested, 0.22% active | AID 651560;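 active means compounds that cut the enzyme signal by at least half of the control window in the single-dose screen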
Target sequence (P24666 whole entry, looked up): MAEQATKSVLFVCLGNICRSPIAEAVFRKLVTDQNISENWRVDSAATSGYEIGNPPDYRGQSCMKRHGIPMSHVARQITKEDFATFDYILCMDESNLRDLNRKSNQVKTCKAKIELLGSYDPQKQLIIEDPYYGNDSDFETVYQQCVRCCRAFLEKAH
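Assay system: LMPTP-A, protein tyrosine phosphatase of low molecular weight / Medium: pH 6.0 Bis-Tris buffer with DTT and Triton X-100 / Schedule: 50 min enzyme reaction at room temperature, protected from light / Measured by: endpoint fluorescence intensity from OMFP dephosphorylation / Read-out basis: % inhibition relative to no-enzyme and uninhibited control wells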
Beacon interf DR = counter-screen for DNMT1 inhibitors: spectral interference, dose response; IC50, µM; molecular beacon fluorescence; shares compounds with DNMT1 block; AID 602382; 200 tested, under 10 active; call rule not given here
DNMT1 confirm = confirmation of human DNMT1 inhibitors. inhibition, % at 10 µM. AID 602385. shares compounds with DNMT1 block. DNMT1 molecular beacon HinP1I cleavage, fluorescence. 2,300 tested, 8% active;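 active means average inhibition of at least 30% in the single-concentration confirmation test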
DNMT1 interf = beacon fluorescence artifact counter-screen. shares compounds with DNMT1 block. DNMT1 molecular beacon spectral interference counterscreen, fluorescence 485/520. activation (fluorescence interference), % at 10 µM. 2,300 tested, 1% active. AID 602387;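 active means activation of at least 30% at 10 µM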;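 further: DNMT1 catalytic domain with a HinP1I cleavage step and a FAM/dabcyl DNA beacon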
A number is an active result; i = inactive; nt = not tested or not shown.

SMILES	STEP inh	Scp-1 inhibitor	DNMT1 block	SUMO1-SIM PPI	LMPTP inh	DNMT1 confirm	DNMT1 interf	others
O=C(O)c1ccc(-n2cccc2/C=C2/NC(=O)N(c3ccccc3)C2=O)cc1	73	89	93	89	i	83	i	Beacon interf DR=i
COc1ccccc1NC(=S)N=Nc1c(O)[nH]c2ccc(Br)cc12	i	i	89	i	i	i	i
O=C(CSc1nc2ncccc2[nH]1)NCc1ccco1	i	i	i	i	i	nt	nt
COc1cc(/C=C2\SC(=O)N(CC(=O)Nc3ccc(C)cc3)C2=O)cc(Cl)c1OCC(=O)O	98	i	90	47	84	i	i
O=C(CN1C(=O)/C(=C/c2ccco2)SC1=S)Nc1ccc(O)c(C(=O)O)c1	60	63	87	84	i	i	i
O=C(C[n+]1cccc2ccccc21)c1ccc(NC(=O)c2ccccc2)cc1	i	i	i	i	i	nt	nt
Cc1ccc(CNC(=O)C2CCCN(S(=O)(=O)N3CC(C)CC(C)C3)C2)cc1 (centres undefined)	i	i	i	i	i	nt	nt
COc1ccc(NC(=O)/C=C/c2ccc(Br)o2)cn1	i	i	51	i	i	i	i
O=C(Nc1ccc(N2CCCC2)cc1)c1cccc(F)c1	i	i	64.6	i	i	i	i
CC(OC(=O)c1cccs1)C(=O)NC1CCCCC1C (centres undefined)	i	i	i	i	i	nt	nt
COc1cc(O)c2c(c1)OC(c1ccc(O)cc1)CC2=O (centres undefined)	i	i	i	i	i	nt	nt
O=C(C[C@@H]1C/C=C\C[C@@H](Cc2ccc(F)cc2)C(=O)OC[C@@H](Cc2ccccc2)NC1=O)N[C@H](CO)Cc1ccccc1	i	i	68	i	i	i	i
N#Cc1c(N)n(CCc2ccc(F)cc2)c2nc3ccccc3nc12	i	i	71	i	i	i	i
O=C(NCc1ccc2c(c1)OCO2)c1cc2c(s1)CSC2	i	i	i	i	i	nt	nt
O=C(Cn1nc(C(=O)O)c2ccccc2c1=O)Nc1cccc(S(=O)(=O)N2CCCC2)c1	i	i	i	i	i	nt	nt
O=C(Cc1cccc2ccccc12)NN1C(=O)CSC1=S	i	i	i	i	i	nt	nt
O=C(Nc1ccc(N2CCCC2)cc1)c1cccc(-c2cc3ccccc3oc2=O)c1	i	i	76.4	i	i	i	i
COc1ccc(S(=O)(=O)N2CCOC2CNC(=O)C(=O)NCC(C)C)cc1OC (centres undefined)	i	i	i	i	i	nt	nt
O=[N+]([O-])c1ccc(-c2nn(-c3ccccc3)cc2/C=N/n2c(-c3ccncc3)n[nH]c2=S)cc1	i	i	57	i	i	i	i
CC1CCc2sc(C(=O)NN=C3CCC(c4ccccc4)CC3)cc2C1 (centres undefined)	i	i	i	i	i	nt	nt
Cc1cc(NC(=O)c2cc(-c3ccccn3)nc3c(Cl)cccc23)no1	i	i	58.2	i	i	i	i
CCCCNc1ccc(C(CC(N)=O)NC(=O)Cc2ccc(Br)cc2)cc1[N+](=O)[O-] (centres undefined)	i	i	i	i	i	nt	nt
COc1ccc2c3c(cccc13)N(C)N=C2C	i	i	93	i	i	i	i
CCCCCOc1ccc(C(=O)CCC(=O)NC(C)c2ccc(S(N)(=O)=O)cc2)cc1 (centres undefined)	i	i	74.9	i	i	i	i
O=C(Nc1ccc(N2CCCC2)cc1)c1ccccc1[N+](=O)[O-]	i	i	70	i	i	i	i
CC(=O)c1oc2ccccc2c1NC(=O)COC(=O)c1ccc(-n2nc(C)cc2C)cc1	i	i	54	i	i	i	i
Cc1ccc(-n2cccc2/C=C2\C(=N)N3N=C(c4ccco4)SC3=NC2=O)cc1	63	97	87	104	i	i	i
